From ChEMBL document CHEMBL1130285, “5-HT1A-versus D2-receptor selectivity of flesinoxan and analogous N4-substituted N1-arylpiperazines” (J Med Chem, 1997)
pEC50, pKi: −log10 of the molar value.

Legend:
[1] = Partition coefficient (logP); format: physicochemical; conditions: octanol/water
How it was run: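 Retention factor k converted via calibration with 10 reference compounds (log Pow 2.1–5.7). Values below 2.1 extrapolated; interpolated values carry 95% confidence interval ±0.4.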

[2] = target: T1, 5-hydroxytryptamine receptor 1A (Rattus norvegicus, UniProt P19327); experiment: Binding affinity was evaluated by determining in vitro displacement of [3H]8-OH-DPAT from the central 5-hydroxytryptamine 1A receptor recognition site in rat frontal cortex homogenate.; format: tissue-based
T1 sequence (P19327 whole entry): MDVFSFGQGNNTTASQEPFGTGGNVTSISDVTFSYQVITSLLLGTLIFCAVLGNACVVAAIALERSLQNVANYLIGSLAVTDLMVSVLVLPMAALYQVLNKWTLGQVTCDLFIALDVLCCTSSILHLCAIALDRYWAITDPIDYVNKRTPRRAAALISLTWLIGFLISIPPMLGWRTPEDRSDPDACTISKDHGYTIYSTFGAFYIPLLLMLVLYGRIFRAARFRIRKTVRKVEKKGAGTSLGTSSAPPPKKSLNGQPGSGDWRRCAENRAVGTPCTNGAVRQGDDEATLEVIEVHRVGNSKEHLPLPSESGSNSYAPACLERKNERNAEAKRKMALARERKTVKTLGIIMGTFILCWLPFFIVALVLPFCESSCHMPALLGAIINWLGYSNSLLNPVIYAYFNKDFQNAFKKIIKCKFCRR

D(2) dopamine receptor [3] = target: T2, D(2) dopamine receptor (Rattus norvegicus, UniProt P61169); experiment: In vitro displacement of [3H]spiperone from Dopamine receptor D2 binding site in rat striatum.
D(2) dopamine receptor [4] = target: T2, D(2) dopamine receptor; experiment: pKi value against rat Dopamine receptor D2.
[5] = target: T1, 5-hydroxytryptamine receptor 1A; experiment: pKi value against rat 5-hydroxytryptamine 1A receptor.
[6] = target: T3, 5-hydroxytryptamine receptor 1A (Homo sapiens, UniProt P08908); experiment: In vitro potency at human 5-hydroxytryptamine 1A receptor in inhibiting forskolin-stimulated accumulation of intracellular cAMP; format: functional, cell-based
T3 sequence (P08908 whole entry): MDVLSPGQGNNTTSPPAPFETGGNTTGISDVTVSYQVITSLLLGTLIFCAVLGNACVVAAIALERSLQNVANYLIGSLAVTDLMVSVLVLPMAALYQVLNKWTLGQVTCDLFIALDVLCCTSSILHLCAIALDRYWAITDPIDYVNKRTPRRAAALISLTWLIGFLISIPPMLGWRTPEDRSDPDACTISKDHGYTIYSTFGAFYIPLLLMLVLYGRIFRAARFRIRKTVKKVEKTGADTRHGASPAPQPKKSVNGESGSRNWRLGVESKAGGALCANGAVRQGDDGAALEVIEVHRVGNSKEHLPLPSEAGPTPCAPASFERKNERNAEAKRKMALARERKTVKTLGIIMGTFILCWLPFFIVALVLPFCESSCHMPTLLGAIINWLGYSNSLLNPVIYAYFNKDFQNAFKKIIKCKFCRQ
How it was run: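 CHO cells stably expressing human 5-HT1A receptor, grown in α-DMEM + 10% fetal calf serum, seeded 3 days before assay. Labelled with [3H]adenine (2 μCi/mL) for 2 h, rinsed with PBS/10 mM IBMX, then stimulated 10 min with forskolin (10^-7 M) plus compound at various concentrations, in quadruplicate. TCA extraction; [3H]cAMP separated on Dowex/alumina columns, scintillation counting. EC50 from three independent experiments.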

T2 sequence (P61169 whole entry): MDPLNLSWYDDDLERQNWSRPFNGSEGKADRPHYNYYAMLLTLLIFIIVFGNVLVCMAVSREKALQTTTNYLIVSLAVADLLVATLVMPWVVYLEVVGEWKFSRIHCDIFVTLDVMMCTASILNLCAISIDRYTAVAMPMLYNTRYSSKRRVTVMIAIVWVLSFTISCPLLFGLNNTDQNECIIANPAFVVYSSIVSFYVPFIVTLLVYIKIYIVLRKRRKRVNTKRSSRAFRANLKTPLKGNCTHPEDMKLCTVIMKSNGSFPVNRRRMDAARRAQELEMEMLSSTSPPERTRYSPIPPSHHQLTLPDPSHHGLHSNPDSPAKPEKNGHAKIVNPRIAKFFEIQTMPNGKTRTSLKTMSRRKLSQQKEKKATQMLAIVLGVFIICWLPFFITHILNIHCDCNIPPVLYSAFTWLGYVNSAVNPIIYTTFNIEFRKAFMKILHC

Row | SMILES | logP [1] | pKi [2] | pKi (D(2) dopamine receptor [3]) | pKi (D(2) dopamine receptor [4]) | pKi [5] | pEC50 [6]
1 | COc1ccccc1N1CCN(CCCOc2ccc(F)cc2)CC1 | 4.1 | 8.47 | 8.48 | 8.50 | 8.50 | 
2 | COc1ccccc1N1CCN(CCCC(=O)c2ccc(F)cc2)CC1 [FLUANISONE] | 3.6 | 9.00 | 8.51 | 8.60 | 9.00 | 
3 | COc1ccccc1N1CCN(CCNC(=O)c2ccc[nH]2)CC1 | 1.6 | 7.80 | 7.19 | 7.20 | 7.80 | 
4 | COc1ccccc1N1CCN(CCNC(=O)c2ccco2)CC1 | 1.6 | 7.74 | 7.14 | 7.10 | 7.70 | 
5 | O=C(NCCN1CCN(c2cccc3ccoc23)CC1)c1ccc(F)cc1 |  |  | 8.28 |  |  | 
6 | O=C(NCCN1CCN(c2cccc3c2OCC(CO)O3)CC1)c1ccc(F)cc1 (single isomer, unassigned) [FLESINOXAN] |  | 8.77 | 6.85 |  |  | 
7 | COc1ccccc1N1CCN(CCNC(=O)c2cccnc2)CC1 | 1.2 | 6.85 | 6.24 | 6.30 | 6.80 | 
8 | c1ccc(N2CCNCC2)cc1 [PHENYLPIPERAZINE] |  |  | 5.17 |  |  | 
9 | O=C(NCCN1CCN(c2ccccc2)CC1)c1ccc(F)cc1 |  | 8.31 |  |  |  | 
10 | c1cc(N2CCNCC2)c2occc2c1 |  |  | 6.11 |  |  | 
11 | COc1ccccc1N1CCN(CCNC(=O)c2ccccc2)CC1 | 2.2 | 8.89 | 7.89 | 7.90 | 8.90 | 
12 | CC1CN(c2cccc3c2OCCO3)CC(C)N1CCNC(=O)c1ccc(F)cc1 (stereo not drawn) |  |  |  |  |  | 9.11
13 | COc1ccccc1N1CCN(CC/C=C/c2ccc(F)cc2)CC1 | 4.7 | 8.74 | 8.39 | 8.40 | 8.70 | 
14 | COc1ccccc1N1CCN(CCCC(O)c2ccc(F)cc2)CC1 (stereo not drawn) [ANISOPIROL] | 3.4 | 8.60 | 8.47 | 8.50 | 8.60 | 
15 | COc1ccccc1N1CCN(CCNC(C)=O)CC1 | 0.5 | 6.10 | 5.96 | 6.00 | 6.10 | 
16 | COc1ccccc1N1CCN(CCNC(=S)C2CCCCC2)CC1 | 3.7 | 9.49 | 8.19 | 8.20 | 9.50 | 
17 | COc1ccccc1N1CCN(CCCCc2ccc(F)cc2)CC1 | 4.8 | 8.96 | 8.48 | 8.50 | 9.00 | 
18 | COc1ccccc1N1CCN(CCNC(=O)c2cccs2)CC1 | 2 | 8.80 | 7.77 | 7.80 | 8.80 | 
19 | O=C(NCCN1CCN(c2cccc3c2OCCO3)CC1)c1ccc(F)cc1 |  |  | 7.85 |  |  | 9.05
20 | COc1ccccc1N1CCN(CCNC(=O)C2CCCCC2)CC1 | 2.8 | 9.10 | 7.64 | 7.90 | 9.10 | 
21 | COc1ccccc1N1CCN(CCNC(=N)C2CCCCC2)CC1 | 3.4 | 8.35 | 6.89 | 6.90 | 8.30 | 
22 | COc1ccccc1N1CCN(CCNC(=O)c2ccncn2)CC1 | 1.5 | 7.82 | 6.60 | 6.60 | 7.80 | 
23 | OC[C@@H]1COc2c(cccc2N2CCNCC2)O1 |  |  | < 5.00 |  |  | 
24 | COc1ccccc1N1CCN(CCOCc2ccc(F)cc2)CC1 | 3.6 | 7.66 | 8.00 | 8.00 | 7.70 | 
25 | COc1ccccc1N1CCN(CCNC(=O)c2ccc(F)cc2)CC1 | 2.5 | 9.00 |  |  | 9.00 | 
